Wnt bcat act – activates Wnt/beta-catenin signaling in a reporter cell assay. activator, plate reader. activation, % at 9.35 µM. 300,000 tested, 1.2% active; in the data active means activation above about 30%, passing the limit was not always enough; inconclusive means no clear call, values can overlap the other calls
SR-BI DiI inh – inhibitors of mouse SR-BI mediated HDL lipid uptake; ldlA[mSR-BI] CHO cells, DiI-HDL uptake fluorescence, 3 h; AID 488896; inhibition, % at 12.5 µM; 320,000 tested, 0.96% active;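 active means mean replicate inhibition of at least 70% and a set share of replicates each scoring 70 or more; inconclusive means meets just one of the two criteria; inactive means fails both criteria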
Target sequence (Q61009 whole entry, looked up): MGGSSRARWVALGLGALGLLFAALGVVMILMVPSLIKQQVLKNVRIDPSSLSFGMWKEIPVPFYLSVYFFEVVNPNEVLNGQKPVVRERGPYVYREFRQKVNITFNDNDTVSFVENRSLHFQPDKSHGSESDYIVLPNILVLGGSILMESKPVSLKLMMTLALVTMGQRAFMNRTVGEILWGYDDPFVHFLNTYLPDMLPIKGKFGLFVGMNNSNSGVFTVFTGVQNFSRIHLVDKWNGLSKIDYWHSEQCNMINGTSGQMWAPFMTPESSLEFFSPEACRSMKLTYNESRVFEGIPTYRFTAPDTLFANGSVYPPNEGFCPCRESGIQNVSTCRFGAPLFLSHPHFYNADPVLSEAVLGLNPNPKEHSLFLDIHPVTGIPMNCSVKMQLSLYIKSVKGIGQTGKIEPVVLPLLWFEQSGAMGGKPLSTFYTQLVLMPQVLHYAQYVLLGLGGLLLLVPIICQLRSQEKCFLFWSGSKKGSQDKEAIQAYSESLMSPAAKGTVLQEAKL
SR-BI DiI-HDL act – activators of SR-BI mediated HDL lipid uptake | CHO ldlA[mSR-BI] cells, DiI-HDL uptake fluorescence, 3 h; 100 = double the neutral-control signal | activation, % at 12.5 µM | 320,000 tested, 0.096% active | AID 504775;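 active means mean replicate activation of at least 60% and every replicate at or above 60%; inconclusive means mean or all-replicate condition met, but not both; inactive means mean below 60% and not all replicates reaching 60%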
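Material: SR-BI-overexpressing, LDLR-lacking CHO cells | Dosing: Single compound concentration, delivered by pin transfer | Probe or stimulus: Labelled HDL, 10 µg/mL | Signal: Bottom-read cell fluorescence after medium removal, ex 550/em 595 nm | Schedule: 3 h, 37 °C | Evaluation: HDL uptake via cellular fluorescence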
HSF-1 act – increases HSF-1 driven luciferase reporter signal | NIH3T3-HGL HSF-1 luciferase reporter, MG132, 8 h; 100% = twice DMSO control signal | activation, % at 9 µM | 300,000 tested, 1.7% active | AID 504408;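 active means mean replicate activation of at least 50% with a set share of replicates each reaching 50%; inconclusive means only one of those two conditions met; inactive means mean below 50% and too few replicates reaching it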
MITF act – increases MITF-driven TRPM1 promoter luciferase signal; 300,000 tested, 0.75% active; SK-MEL-5 TRPM1-promoter luciferase, 24 h; % of positive control, neutral wells = 0; activation, % at 12.5 µM; AID 588334;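 active means mean activation of at least 80% with every replicate also reaching 80%; inconclusive means mean reaches 80% but some replicate falls short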
A number is an active result; - = inactive; ? = inconclusive; . = no result given. An excerpt weighted towards active compounds, which were near 3.6% of everything screened.

SMILES | Wnt bcat act | SR-BI DiI inh | SR-BI DiI-HDL act | HSF-1 act | MITF act
CCC(C)[C@H](N)c1nnc(SCC(=O)Nc2cccc(Cl)c2)o1 (some centres not stated) | - | - | - | 108.1 | .
CC(=O)Nc1ccc(S(=O)(=O)NN=c2sc3ccccc3n2C)cc1N | - | . | . | . | .
COc1ccc(/C=C/C(=O)c2ccc(C)c([N+](=O)[O-])c2)cc1O | - | . | . | 67 | -
CC(=O)Nc1nnc(COc2ccc(Cl)cc2)s1 | - | - | - | - | 100
C/C(=N\NC(=O)c1ccncc1)c1cccc(NC(=O)c2ccc(C(C)(C)C)cc2)c1 | 35 | 78 | - | - | -
Cc1ccc(-c2nnn(CC(=O)N3CCCc4ccccc43)n2)cc1 | - | - | - | 57.3 | -
O=C(COC(=O)/C=C/c1cccc([N+](=O)[O-])c1)NCc1ccco1 | - | - | - | 200 | -
CCOC(=O)c1c(C)[nH]c(C(=O)COC(=O)CCSc2ccccc2)c1C | - | - | - | - | -
CN(/N=C/c1ccc(O)cc1O)c1nc(-c2ccccc2)cc(-c2ccccc2)n1 | - | 90 | - | - | -
Cc1ccccc1/C=C1\CCCc2ccccc2C1=O | 77 | - | - | - | .
Cn1ncc(Cl)c1C(=O)Nc1nc2ccc(Cl)cc2s1 | - | - | - | - | -
Cc1ccc(CN2CC(N3CC=CC3)CS2(=O)=O)cc1 (configuration not stated) | - | . | . | . | .
COC(=O)COc1c(/C=C\c2nc(O)c([N+](=O)[O-])c(=O)[nH]2)cccc1OC | - | 75 | - | - | .
CC1Cc2nc(SCC(=O)Nc3ccc4c(c3)OCO4)n(Cc3ccccc3)c(=O)c2S1 (configuration not stated) | . | - | - | 78 | -
Cc1noc2ncnc(Sc3ccc(Br)cc3)c12 | - | - | - | 153 | -
COc1ccc(N=C2SC(CC(=O)Nc3ccccc3F)C(=O)N2Cc2ccco2)cc1 (configuration not stated) | . | - | - | - | -
CCc1nc(-c2ccc(C)nc2OC)no1 | . | - | - | . | -
CCC(=O)c1ccc(OCC(=O)Nc2ccc3c(c2)OCCO3)cc1 | - | - | - | . | -
Cc1noc(N)c1C(=O)Nc1ccc(C(C)(C)C)cc1 | 51 | - | - | - | 86
Cc1nc(/C(N)=N/OC(=O)Cc2ccccc2)no1 | - | - | - | 57 | -
CCOC(=O)CN(C(=O)CSc1nnc(-c2ccncc2)n1CCCN(C)C)c1ccccc1 | 35.9 | - | - | - | .
CC(C)c1cc2c(c(O)c1O)[C@@]13CCCC(C)(C)C1CC2OC3=O (some centres not stated) | - | - | - | 66 | .
Cc1ccc(NC2OC(CO)C(O)C2O)cc1[N+](=O)[O-] (configuration not stated) | . | - | - | 72 | -
CCOC(=O)C(CN1CCCC1)c1ccccc1 (configuration not stated) | - | - | - | - | -
O=C(O)c1ccccc1NS(=O)(=O)c1cccc(NS(=O)(=O)c2cc(Br)ccc2Br)c1 | - | - | - | . | -
SMILES | Wnt bcat act | SR-BI DiI inh | SR-BI DiI-HDL act | HSF-1 act | MITF act
CC1(O)CC(c2ccc(Cl)cc2)=NN1C(=O)c1ccc(Cl)cc1 (configuration not stated) | - | - | - | - | -
COc1ccc(N/C=C/C(=O)c2cc(OC)c(OC)c(OC)c2)cc1 | - | 72.1 | - | - | .
C[C@@H]1C=CCCO[C@]12C(=O)N(Cc1ccc(F)cc1)c1ccccc12 | - | . | . | . | .
CC(=O)Nc1ccc2nc(NC(=O)COc3ccccc3C)sc2c1 | - | - | - | - | -
COC(=O)C1CCN(C2CN(Cc3cn(Cc4ccc(C(F)(F)F)cc4)nn3)S(=O)(=O)C2)CC1 (configuration not stated) | - | . | . | . | .
COc1ccc(Br)cc1/C=N/NC(=O)CNC(=O)/C=C/c1ccccc1 | - | - | - | - | -
O=C(CSc1ccc(Cl)cc1)N1CCN(c2c(Cl)cccc2[N+](=O)[O-])CC1 | . | - | - | 69.6 | -
CC1CCCN(c2cccc3c2S(=O)(=O)N([C@H](C)c2ccccc2)C[C@@H](COCc2ccccc2)O3)C1 (some centres not stated) | - | . | . | . | .
Cc1ccc(Cn2c(C)c(C(=O)NCc3ccc4c(c3)OCO4)sc2=O)cc1 | - | . | . | . | .
Cc1nn(C)c(Oc2ccccc2)c1CCNS(=O)(=O)c1ccc(Cl)cc1 | - | - | - | 55 | .
O=C(O)c1cccc(S(=O)(=O)N2CCC(n3nnc4cc(C(F)(F)F)ccc43)CC2)c1 | - | - | - | 79 | -
CCCCOCC1CN(CCCC)S(=O)(=O)c2c(Oc3ccc(OC)cc3)cccc2O1 (configuration not stated) | - | . | . | . | .

Screening results as filed in PubChem BioAssay.
